The source of these data is ChEMBL document CHEMBL1138270, “Antimycobacterial activities of novel 1-(cyclopropyl/tert-butyl/4-fluorophenyl)-1,4-dihydro- 6-nitro-4-oxo-7-(substituted secondary amino)-1,8-naphthyridine-3-carboxylic acid” (J Med Chem, 2007).

The test system of series [1] is Mus musculus. Description: Phototoxicity in UV light irradiated Swiss Albino mouse assessed as ear thickness at 140 mg/kg, po. More on the design: dose 140 mg/kg, route oral. Conditions: in vivo. It is filed as organism-based. The method in brief:
(§1)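 Female Swiss albino mice (~2 months, 20-25 g) were fasted ≥18 h and given 140 mg/kg orally by gavage; controls received 0.5% Na-CMC vehicle at 10 mL/kg. UVA started right after dosing, 4 h (~18 J/cm2). Ear thickness was measured before dosing and at 4, ~24, 48, 72 and 96 h, reported as mean of left and right ears ± SEM.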

For series [2], the system named is Mus musculus. Description: Phototoxicity in Swiss Albino mouse assessed as ear thickness at 140 mg/kg, po after 48 hrs of irradiation. As to conditions: in vivo. The series is classed as organism-based. More on the design: dose 140 mg/kg, route oral. Summed up: as §1
Series [3] deals with Mus musculus. The series can be described thus: Phototoxicity in Swiss Albino mouse assessed as ear erythema at 140 mg/kg, po after 48 hrs of irradiation. The series is classed as organism-based. Details: dose 140 mg/kg, route oral. Conditions: in vivo.
For series [4], the system named is Mycolicibacterium smegmatis. The series can be described thus: Antimicrobial activity against Mycobacterium smegmatis by agar dilution method. It is filed as functional. Summed up:
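Agar dilution against M. smegmatis ATCC 14468; MIC determined in duplicate.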
On the technique in general: In agar dilution, organisms are placed on agar that contains the substance at set levels.

Series [5] relates to Mus musculus. The series can be described thus: Toxicity in C57BL/6 mouse at 500 mg/kg. It is filed as organism-based. Conditions: in vivo. Details: dose 500 mg/kg. The method in brief:
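Maximum tolerated dose study in female C57BL/6 mice: single escalating doses of 100, 300 and 500 mg/kg, 3 mice/dose.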

The test system of series [6] is Mus musculus. Description: Phototoxicity in Swiss Albino mouse assessed as ear thickness at 140 mg/kg, po after 4 hrs of irradiation. It is filed as organism-based. More on the design: dose 140 mg/kg, route oral. Conditions: in vivo. Summed up: as §1
Series [7] concerns Mus musculus. The series can be described thus: Phototoxicity in UV light irradiated Swiss Albino mouse assessed ear erythema at 140 mg/kg, po. It is filed as organism-based. Details: dose 140 mg/kg, route oral. Conditions: in vivo.
The test system of series [8] is Mus musculus. The series can be described thus: Phototoxicity in Swiss Albino mouse assessed as ear erythema at 140 mg/kg, po after 4 hrs of irradiation. It is filed as organism-based. Details: dose 140 mg/kg, route oral. Conditions: in vivo.
For series [9], the system named is Mus musculus. The series can be described thus: Phototoxicity in Swiss Albino mouse assessed as ear erythema at 140 mg/kg, po after 96 hrs of irradiation. It is filed as organism-based. More on the design: dose 140 mg/kg, route oral. As to conditions: in vivo.
In a further series the test system is Vero. The series can be described thus: Cytotoxicity against Vero cells after 72 hrs by MTT assay. The series is classed as cell-based. As to conditions: Chlorocebus sabaeus. The method in brief:
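Vero cells were exposed to serially diluted compound up to 62.5 µg/mL for 72 h. Viability was read by cellular conversion of MTT to formazan (CellTiter 96 non-radioactive proliferation assay), and IC50 was derived.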
(In general: Formazan colour is commonly taken as a measure of viable cells.)

Series [10] has as its system Mus musculus. Description: Phototoxicity in Swiss Albino mouse assessed as ear thickness at 140 mg/kg, po after 24 hrs of irradiation. It is filed as organism-based. More on the design: dose 140 mg/kg, route oral. Conditions: in vivo. The method in brief:
as §1

In series [11] the test system is Mus musculus. Description: Phototoxicity in Swiss Albino mouse assessed as ear thickness at 140 mg/kg, po after 72 hrs of irradiation. It is filed as organism-based. Details: dose 140 mg/kg, route oral. Conditions: in vivo. The method in brief: as §1
A short description of series [12]: Inhibition of Mycobacterium smegmatis DNA gyrase supercoiling activity. Details: species or system Mycolicibacterium smegmatis. Summed up:
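Gyrase purified from M. smegmatis was preincubated with compound in DMSO (5% DMSO in reaction). 400 ng relaxed pUC18 was added in 35 mM Tris-HCl pH 7.5, 5 mM MgCl2, 25 mM K-glutamate, 2 mM spermidine, 2 mM ATP, BSA, tRNA and 5% glycerol, 1 h at 37 °C. Samples were heat-inactivated, run on 1% agarose in TAE, and ethidium-stained; IC50 was derived.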

Series [13] concerns Mycobacterium tuberculosis. The series can be described thus: Antimycobacterial activity against Mycobacterium tuberculosis ATCC 35801 infected CD1 mouse assessed as lung bacterial count at 50 mg/kg, ip after 35 days post infection. It is filed as functional. As to conditions: route intraperitoneal. Summed up: (§2)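 CD-1 mice were infected intravenously via the caudal vein with about 10⁷ viable M. tuberculosis ATCC 35801. Intraperitoneal treatment began 10 days after inoculation and ran for 10 days. At 35 days post-infection, spleens and right lungs were homogenized, serially diluted 10-fold and plated on 7H10 agar at 37 °C in ambient air for 4 weeks. Counts were compared with vehicle-treated controls and given as log CFU ± SEM.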

The subject of series [14] is Mus musculus. Description: Phototoxicity in Swiss Albino mouse assessed as ear thickness at 140 mg/kg, po after 96 hrs of irradiation. The series is classed as organism-based. More on the design: dose 140 mg/kg, route oral. As to conditions: in vivo. Summed up:
as §1

Series [15] has as its system Mus musculus. The series can be described thus: Phototoxicity in Swiss Albino mouse assessed as ear erythema at 140 mg/kg, po after 24 hrs of irradiation. The series is classed as organism-based. Details: dose 140 mg/kg, route oral. As to conditions: in vivo.
The test system of series [16] is Mycobacterium tuberculosis. Description: Antimycobacterial activity against Mycobacterium tuberculosis ATCC 35801 infected CD1 mouse assessed as spleen bacterial count at 50 mg/kg, ip after 35 days post infection. It is filed as functional. Conditions: route intraperitoneal. Summed up:
as §2

Series [17] concerns Mus musculus. Description: Phototoxicity in Swiss Albino mouse assessed as ear erythema at 140 mg/kg, po after 72 hrs of irradiation. It is filed as organism-based. More on the design: dose 140 mg/kg, route oral. As to conditions: in vivo.
For series [18], the system named is Mycobacterium tuberculosis. Description: Antimycobacterial activity against Mycobacterium tuberculosis H37Rv by agar dilution method. The series is classed as functional. The method in brief: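 MIC was determined by agar dilution, in duplicate.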
Series [19] has as its system Mycobacterium tuberculosis. Description: Antimycobacterial activity against Mycobacterium tuberculosis ATCC 35801 infected CD1 mouse assessed as lung bacterial count at 25 mg/kg, ip after 35 days post infection. It is filed as functional. Conditions: route intraperitoneal. The method in brief:
as §2

Series [20] concerns Mycobacterium tuberculosis. The series can be described thus: Antimycobacterial activity against Mycobacterium tuberculosis ATCC 35801 infected CD1 mouse assessed as spleen bacterial count at 25 mg/kg, ip after 35 days post infection. It is filed as functional. As to conditions: route intraperitoneal. The method in brief: as §2

The structures appear in SMILES notation. In brackets after ≈: the same amount, converted by molar mass.

For `CC1(C)COCN1c1nc2c(cc1[N+](=O)[O-])c(=O)c(C(=O)O)cn2C(C)(C)C`, the Activity in the series on Mus musculus [1] is reported as 0.24 mm; with Mus musculus [2], 0.29 mm; in the series on Mus musculus [3], “Toxic”; in the series with Mus musculus [5], “Non-toxic”; in the series on Mus musculus [6] it was 0.28 mm; in the series on Mus musculus [7], “Non-toxic”. Besides, the Activity result in the series with Mus musculus [8] is on record as “Non-toxic”; in the series on Mus musculus [9], “Toxic”; in the series on Mus musculus [10] it was 0.26 mm; with Mus musculus [11], 0.3 mm; in the series on Mus musculus [14] it was 0.3 mm; with Mus musculus [15], “Non-toxic”. Further, the Activity result with Mus musculus [17] is given as “Toxic”. The values for the MIC in [4] and in series [18] were 3.99 µM (≈ 1.56 µg/mL) and 0.1 µM (≈ 0.039 µg/mL), respectively. The results for the IC50 (with Vero; in [12]) were over 160 µM and 256 µM, respectively. For the same compound, the Log10 cfu came to 5.6 in series [13] and 5.13 in [16].
Take `NNC(=O)c1ccncc1` [ISONIAZID]: the minimal inhibitory concentration (MIC) (in general, the lowest concentration that inhibits growth of the organism) in [4] turned out to be 45.6 µM (≈ 6.25 µg/mL); in series [18], 0.36 µM (≈ 0.0494 µg/mL). Also, the Log10 cfu in series [19] is recorded as 5.86; in [20], 4.71. In addition, the IC50 – broadly, the concentration that inhibits the measured activity by half – with Vero is over 456 µM.
Consider `COc1c(N2CCNC(C)C2)c(F)cc2c(=O)c(C(=O)O)cn(C3CC3)c12` (stereo not given) [GATIFLOXACIN], for which the figures for the MIC in [4] and in series [18] were 2.08 µM (≈ 0.781 µg/mL) and 1.04 µM (≈ 0.39 µg/mL), respectively. This compound also had a half-maximal inhibitory concentration (IC50) with Vero of over 155 µM. Further, the Log10 cfu in series [13] turned out to be 6.02; in series [16], 6.92.
Turning to `CC(C)(C)n1cc(C(=O)O)c(=O)c2cc([N+](=O)[O-])c(N3CCSCC3)nc21`, the Activity was 0.27 mm with Mus musculus [1]; 0.29 mm in the series with Mus musculus [2]; “Non-toxic” with Mus musculus [3]; 0.28 mm in the series on Mus musculus [6]; “Non-toxic” in the series with Mus musculus [7]; “Non-toxic” in the series on Mus musculus [8]. Besides, the Activity result with Mus musculus [9] is on record as “Non-toxic”; in the series with Mus musculus [10], 0.28 mm; in the series with Mus musculus [11], 0.3 mm; in the series with Mus musculus [14] it was 0.32 mm; with Mus musculus [15], “Non-toxic”; in the series with Mus musculus [17], “Non-toxic”. The minimum inhibitory concentration (MIC) stood at 1.99 µM (≈ 0.781 µg/mL) in series [4] and 0.99 µM (≈ 0.389 µg/mL) in series [18]. Besides, the 50% inhibitory concentration (IC50) with Vero came out at 79.6 µM; in series [12], 102 µM.
